High-throughput results as filed in PubChem BioAssay.
Pyk2 oligo antag: antagonists of Pyk2 self-association, primary screen, Q293 cells, FERM NanoBiT luminescence, HTS; hit rate 0.83% among 99,000; AID 1347419, 2020; hits give low values; z-score (the deposit names both 25 µM and 10 µM); Protein-tyrosine kinase 2-beta (Homo sapiens), Q14289;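 active means Z-score of -3 or lower, scaled per plate to the spread of control and sample wells; inactive means z-score above -3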;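 further: negative z-score means lost luminescence so less FERM oligomerization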
Target sequence (Q14289 whole entry, looked up): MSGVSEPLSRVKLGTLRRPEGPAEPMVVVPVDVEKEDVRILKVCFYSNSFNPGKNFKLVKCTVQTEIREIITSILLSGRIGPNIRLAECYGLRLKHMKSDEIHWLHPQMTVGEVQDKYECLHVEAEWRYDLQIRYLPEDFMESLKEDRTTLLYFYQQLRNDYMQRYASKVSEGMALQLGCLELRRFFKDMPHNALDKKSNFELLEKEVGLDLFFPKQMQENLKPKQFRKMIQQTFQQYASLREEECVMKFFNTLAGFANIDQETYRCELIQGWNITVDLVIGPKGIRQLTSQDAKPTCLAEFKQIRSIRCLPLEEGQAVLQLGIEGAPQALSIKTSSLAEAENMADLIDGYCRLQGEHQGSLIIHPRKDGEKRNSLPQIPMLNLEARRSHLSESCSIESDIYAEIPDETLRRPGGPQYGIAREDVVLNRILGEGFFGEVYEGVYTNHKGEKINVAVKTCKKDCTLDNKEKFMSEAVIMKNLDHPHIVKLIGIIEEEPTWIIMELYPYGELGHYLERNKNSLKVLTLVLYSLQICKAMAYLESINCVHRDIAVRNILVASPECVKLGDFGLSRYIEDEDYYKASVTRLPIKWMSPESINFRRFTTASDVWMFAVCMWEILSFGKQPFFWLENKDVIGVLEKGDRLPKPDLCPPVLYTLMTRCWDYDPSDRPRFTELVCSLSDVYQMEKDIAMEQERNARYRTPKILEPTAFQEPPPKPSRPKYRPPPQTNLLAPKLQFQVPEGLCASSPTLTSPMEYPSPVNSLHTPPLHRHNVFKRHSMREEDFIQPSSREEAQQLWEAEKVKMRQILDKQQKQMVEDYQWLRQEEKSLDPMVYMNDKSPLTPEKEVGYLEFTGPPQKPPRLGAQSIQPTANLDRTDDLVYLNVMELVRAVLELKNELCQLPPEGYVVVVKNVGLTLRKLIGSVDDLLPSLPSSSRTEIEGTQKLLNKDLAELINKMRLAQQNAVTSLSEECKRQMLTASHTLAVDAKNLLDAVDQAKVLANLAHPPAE
Phagocytosis inh: inhibitors of macrophage phagocytosis, primary screen, imaging, J774A.1 cells, IgG beads | inhibition, % at 5 µM | J774A.1 macrophage IgG-bead phagocytosis | hit rate 0.07% among 110,000;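 active means inhibition above the mean of the plate negative controls plus 5 SD, cut at about 13% in these data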;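 further: phagocytic index as fraction of beads internalized from green versus red external bead signal; plate controls were DMSO negative control for no effect and cytochalasin-D positive control for full effect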
Measles CPE: compounds protecting cells from measles virus cytopathic effect, primary screen, measles RdRp inhibitor project, single point, MLSMR library, absorbance; Measles virus-infected cells, CPE protection; protection (pct of control), % at 4 µM; hit rate 1.5% among 140,000; AID 841, 2007; in the data active means protection mostly above about 24%, no sharp cut-off; inactive means mostly below about 26%
Rev-RRE block: HIV-1 Rev-RRE binding inhibitors, primary screen, biochemical, FRET, protein-RNA interaction; P05866; hit rate 0.79% among 97,000; inhibition, % at 8 µM; Rev peptide-RRE RNA binding;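 active means inhibition above the screen-wide mean plus 3 SD, cut at about 35% in these data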;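 further: 0% = median DMSO wells and 100% = median Neomycin B control wells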
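Test system: labelled RRE RNA duplex and labelled Rev peptide. Times: 5 min compound–RNA preincubation, then 15 min with peptide, 25 °C. Doses: single-dose 8 µM. Measured by: FRET, excitation 480 nm, emission 540 nm donor and 671 nm acceptor. Measure: % inhibition of FRET ratio versus controls.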
Cav32 inh: Cav3.2 calcium influx blockers – cell-based, Fluo-4 calcium fluorescence, FDSS, MLSMR library, primary screen; Voltage-dependent T-type calcium channel subunit alpha-1H (Homo sapiens), O95180; Cav3.2-expressing cells; hits give low values; B-score at 10 µM; hit rate 4% among 100,000; AID 449739, 2010;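 active means single-dose well whose peak fluorescence ratio is a statistical outlier from its plate by either plate-standardised score or position-corrected B-score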
hDAT+cocaine: changed hDAT dopamine uptake under cocaine IC80, either direction, primary screen, cocaine antagonist project, cell-based, LLC-PK1 hDAT, [14C]-dopamine uptake, MLSMR. Sodium-dependent dopamine transporter (Homo sapiens), Q01959. LLC-PK1 hDAT cells, [14C]-dopamine uptake with cocaine IC80; actives deviate in either direction. B-score at 10 µM. hit rate 1.3% among 110,000. AID 449768, 2010;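 active means Z score or B-score, a plate-position-corrected score, falls beyond the plate's 99.7% confidence bounds, in either direction; inactive means both scores lie inside the 99.7% bounds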;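 further: scored against the spread of the other compound wells on the same plate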
The depositor's hits bear a star; / = not tested or not shown; [ ] = dose if it differs, or a comment. An excerpt weighted towards active compounds, which were near 5.9% of everything screened.

SMILES | Pyk2 oligo antag | Phagocytosis inh | Measles CPE | Rev-RRE block | Cav32 inh | hDAT+cocaine
COc1ccc(N2CC(C)Cn3c2nc2c3c(=O)n(Cc3ccc(F)cc3)c(=O)n2C)c(OC)c1 (configuration not stated) | -0.11 | 0 | 17 | -3 | -4.7* | -0.19
Cc1cc(C)c(NC(=O)c2ccc(CN3CCc4ccccc4C3)cc2)c(C)c1 | 0.64 | 0 | 1 | 17 | -4.3* | 1.8
O=C(NCc1ccco1)c1cccc(NS(=O)(=O)c2ccccc2F)c1 | / | / | 14 | / | / | /
CCSC(=O)N(CC)CC(=O)Nc1c(CC)cccc1CC | 1 | -2 | 32* | 9 | -0.4 | 0.03
COc1ccc(C2N3CC4(C)CN2CC(C)(C3)C4)cc1OC (configuration not stated) | 0.15 | 0 | 6 | / | / | -7.5*
CCc1ccc2[nH]c(=O)c(CN(CCN(C)C)C(=O)Nc3ccccc3OC)cc2c1 | -1.5 | -1 | 3 | 1 | 1.6 | 0.63
Cc1cc(NC(=O)CN2C(=O)S/C(=C\c3ccccc3)C2=O)no1 | / | / | 31* | / | / | /
Cc1ccc2nc(N/C(N)=N/S(=O)(=O)c3ccc([N+](=O)[O-])cc3)nc(C)c2c1 | / | -8 | 8 | / | / | /
Cn1nc(C(F)(F)F)c(/C=N/OC(=O)c2ccccc2Cl)c1SCc1ccccc1Cl | -0.9 | 0 | 5 | 19 | -6.6* | 0.018
O=C(O)C[C@H]1c2cc(C(F)(F)F)ccc2S(=O)(=O)N1C1CCN(Cc2ccccc2)CC1 | / | / | / | / | 0.75 | -0.38
Cn1cccc1Cc1nnc(SCC(=O)Nc2ccc(F)cc2)n1-c1ccc(F)cc1 | / | 0 | 4 | 3 | -4.2* | 0.067
Nc1ccc2nc(-c3ccccc3)[nH]c2c1 | -1.6 | / | 57* | 11 | 0.88 | 0.58
COc1ccccc1-c1noc(CCC(=O)Nc2cccc(C(F)(F)F)c2)n1 | -1.7 | / | 13 | / | -7.6* | 0.021
COC(=O)c1cc2oc3ccccc3c2n1CC(=O)Nc1ccccc1OC | 0.1 | 0 | 10 | -4 | -0.072 | -0.26
C=C(C)COc1ccc(-c2[nH]ncc2-c2ccccc2OC)c(O)c1 | -2 | 0 | 8 | 11 | -3.4 | 0.18
CCCN(CCC)C(=O)CSc1nc2ccccc2c(=O)n1C1CCCC1 | -1.6 | -1 | 4 | 3 | -5.6* | -0.042
CC1=C(C(=O)OC(C)C)C(c2cn(-c3ccccc3)nc2-c2cccs2)NC(=O)N1 (configuration not stated) | / | -3 | 12 | / | / | /
COc1ccc(N(C(=O)Cn2nnc3ccccc32)C(C(=O)NCc2ccco2)c2ccc(C)o2)cc1 (configuration not stated) | -0.87 | -1 | 10 | 2 | -0.77 | 3.1*
Cc1nnc(NC(=O)c2ccc(S(=O)(=O)N3CCCCCC3)cc2)o1 | -0.54 | -1 | 12 | 2 | -0.31 | 0.76
CCSc1nnc(-c2sc3nnc(-c4ccccc4)c(-c4ccccc4)c3c2N)o1 | 0.34 | / | 16 | 117*[fluorescence artefact?] | -5.6* | 1.6*
CCOC(=O)c1cnc2ccc(Cl)cc2c1Nc1ccc(S(=O)(=O)Nc2ncccn2)cc1 | / | 2 | 10 | / | / | /
Cc1cc(/C=C2/NC(=O)N(Cc3ccccc3F)C2=O)c(C)n1C(C)C | / | -4 | 4 | / | / | /
COC(=O)c1ccc2c(c1)C(C)(C)C(/C=C/c1ccc(O)cc1)=[N+]2C | -0.31 | 2 | -2 | 79*[fluorescence artefact?] | -4.4 | -1.5
COc1ccccc1N1CCN(C(=O)c2ccncc2)CC1 | -0.45 | 0 | 11 | 10 | 1.1 | -1.1
Cc1ccc(S(=O)(=O)N(Cc2cc3cccc(C)c3[nH]c2=O)c2ccccc2)cc1 | / | -12 | 15 | / | / | /
SMILES | Pyk2 oligo antag | Phagocytosis inh | Measles CPE | Rev-RRE block | Cav32 inh | hDAT+cocaine
Oc1ccccc1C=Nc1ccccc1-c1nc2ccccc2[nH]1 | -0.31 | -6 | 58* | / | / | /
CC1(C)Cc2c(c(N3CCOCC3)nc3sc(-c4ccc(C(=O)O)o4)c(N)c23)CO1 | -0.2 | / | 4 | 40* | 0.42 | 0.031
CCC(C)NC(=O)CSc1nc2n[nH]c(C)c2c(=N)n1-c1ccc(OC)cc1 (configuration not stated) | -1.1 | 4 | 19 | -1 | 1.6 | 1.3
NC(=O)c1cc2ccc(O)cc2oc1=NCc1ccccc1 | -1.1 | / | 22 | / | -7.6* | 1.5
Cc1ccccc1C(=O)NC1CCN(CC(=O)Nc2nccs2)CC1 | -0.56 | 2 | 17 | -1 | 0.4 | -0.58
CCn1c(SCC(=O)Nc2nc(C)c(C(=O)OC)s2)nnc1C(C)C | 0.98 | -1 | 4 | 6 | 0.52 | -0.21
Cc1ccc(C(C(=O)NCc2ccco2)N(C(=O)Cn2nnc3ccccc32)c2ccccc2)o1 (configuration not stated) | -1 | -1 | 4 | 4 | / | 0.017
Cc1c(Br)c([N+](=O)[O-])nn1C(C)C(=O)NCc1cccs1 (configuration not stated) | -0.13 | 1 | 3 | 9 | 0.78 | -9.4*
Cc1ccc(C)n1N1C(=O)/C(=C\c2ccc(Cl)cc2)SC1=S | 0.82 | / | 11 | 0 | 0.029 | 1.4
O=S(=O)(c1ccccc1)c1cnn(-c2ccccc2)c1-c1ccc(F)cc1 | -2.3 | 0 | 36 | 15 | -5.8* | 0.4
COc1ccccc1OCC(=O)Nc1ccc(S(=O)(=O)Nc2nc(C)cc(C)n2)cc1 | -0.46 | 0 | 12 | 4 | 0.71 | 3.5*
CC(C)(C)C(=O)NCCCc1nc2ccccc2n1CCCOc1ccc(Cl)cc1 | -0.53 | / | 4 | 6 | -6.7* | 3.4*
COc1ccc(CCN(CC(=O)NC2CCCC2)C(=O)CCC(=O)Nc2cc(C)on2)cc1OC | 2.6 | 2 | 22* | / | 0.06 | -0.51
COCCNC(=O)/C(C#N)=C1\N=C(N)c2ccccc21 | / | -3 | 9 | / | / | /
O=C(NCCc1c[nH]c2ccccc12)[C@@H]1C[C@H]1[C@@H](NP(=O)(c1ccccc1)c1ccccc1)c1ccccc1 | / | / | 1 | / | -3.9 | -0.19
CCN(CC)CCNc1nc(-c2ccccc2)nnc1C(F)(F)F | 0.01 | 2 | 43* | 10 | 0.32 | 0.001
CCCCOc1[nH]c2nc(-c3ccco3)n(Cc3ccco3)c(=N)c2c1C#N | 0.12 | 0 | 13 | 55* | / | 1.5
